RGS4 pot – RGS4 potentiators or activators, primary screen, cell-based, HEK293 M3R inducible RGS4, calcium flux | carbachol calcium flux Fluo4; active compounds read low | B-score at 10 µM | 310,000 tested, 0.92% active;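 active means B-score of the integrated calcium signal more than 4 SD below the library mean, with starting fluorescence not abnormally high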;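 further: negative B-score means reduced calcium response which marks RGS4 activation or potentiation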
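System: HEK293 FlpIn-TREx cells, stable M3R, doxycycline-inducible RGS4. Timing: overnight RGS4 induction, 30 min dye load 37 °C, 20 min compound RT. Also added: carbachol, ECmax concentration. Measured by: Fluo4 fluorescence kinetic imaging of calcium. Evaluation: integrated calcium ratio converted to B score.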
MrgX1 antagonist – antagonists of human MrgX1 receptor, primary screen, HEK293 cells, Fluo-4 calcium flux; 310,000 tested, 1.3% active; Mas-related G-protein coupled receptor member X1 (Homo sapiens), Q96LB2; B-score at 10 µM; AID 588676, 2011; BAM8-22 antagonism; active compounds read low;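 active means calcium-response B-score plate-corrected more than 3 library SD below zero, starting fluorescence within 5 deviations, no agonist response on first addition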;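 further: peak minus trough fluorescence over baseline after final BAM8-22 challenge near maximal dose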
Target sequence (Q96LB2 whole entry, looked up): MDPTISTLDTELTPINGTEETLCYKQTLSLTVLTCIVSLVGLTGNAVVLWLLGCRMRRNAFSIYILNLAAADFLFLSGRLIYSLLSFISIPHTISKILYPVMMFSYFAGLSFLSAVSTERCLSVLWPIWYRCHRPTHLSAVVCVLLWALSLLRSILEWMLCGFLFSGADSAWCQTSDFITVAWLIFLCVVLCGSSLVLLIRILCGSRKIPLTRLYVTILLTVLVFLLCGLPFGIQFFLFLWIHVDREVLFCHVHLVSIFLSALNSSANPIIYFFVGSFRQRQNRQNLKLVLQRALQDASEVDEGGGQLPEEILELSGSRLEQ
MrgX1 PAM – positive allosteric modulators of MrgX1, primary screen, HEK293 cells, Fluo-4 calcium flux | FDSS; active compounds read high | B-score at 10 µM | AID 588675, 2011 | 310,000 tested, 0.63% active;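 active means plate-corrected calcium response at least 3 library SD above typical, normal starting fluorescence, not activating the receptor alone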;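 further: compound read alongside a low EC10 to EC30 dose of BAM8-22 agonist; peak minus trough fluorescence over baseline measured at the second addition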
RGS4 inh – RGS4 inhibitors, primary screen, cell-based, HEK293 M3R inducible RGS4, calcium flux. Regulator of G-protein signaling 4 (Homo sapiens), P49798. Fluo-4 calcium flux; active compounds read high; triggered by carbachol at its EC20. B-score at 10 µM. 310,000 tested, 0.45% active. AID 463165, 2010;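 active means B-score, a plate-corrected calcium signal, over three deviations above library mean, with baseline fluorescence within five deviations of library mean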;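 further: RGS4 expression induced by doxycycline in cells with stable M3 receptor; B-score is computed from the integrated fluorescence ratio over baseline after carbachol; higher B-score means a larger calcium signal and so more RGS4 inhibition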
Target sequence (P49798 whole entry, looked up): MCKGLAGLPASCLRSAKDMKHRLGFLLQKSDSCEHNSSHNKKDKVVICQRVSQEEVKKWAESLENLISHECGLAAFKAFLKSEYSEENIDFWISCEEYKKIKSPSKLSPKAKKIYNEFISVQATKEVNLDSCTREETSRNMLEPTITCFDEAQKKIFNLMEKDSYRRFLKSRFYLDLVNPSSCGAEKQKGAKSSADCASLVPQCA
MrgX1 agonist – agonists of human MrgX1 receptor, primary screen, HEK293 cells, Fluo-4 calcium flux | Mas-related G-protein coupled receptor member X1 (Homo sapiens), Q96LB2 | Fluo-4 calcium fluorescence, agonist mode; active compounds read high | B-score at 10 µM | 310,000 tested, 0.44% active | AID 588627, 2011;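 active means calcium response B-score plate-corrected fluorescence ratio at least 3 library SD, with starting fluorescence B-score inside 5 SD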
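Test system: HEK293 cells stably expressing human MrgX1 receptor; amount: 15,000 cells per well; doses: compound delivered in addition one of three; times: overnight plating before 1 h dye loading; detection: Fluo-4 NW calcium-flux fluorescence, kinetic read; read-out basis: B-scored fluorescence response ratio; controls: positive and negative controls per plate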
MrgX1 allo conf – MrgX1 positive allosteric modulators, duplicate retest, confirmation, HEK293 cells, Fluo-4 calcium flux | shares compounds with MrgX1 PAM | Fluo-4 calcium fluorescence, FDSS | activation (ratio percentage), % at 10 µM | 1,200 tested, 13% active | AID 602413, 2012;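 active means ratio at least 3 SD above the weak peptide control, stable starting fluorescence, no direct agonism earlier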;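 further: compound followed by low BAM8-22 agonist challenge near EC20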
HEK293 Ca flux – nonspecific calcium signal in parental HEK293, confirmation, counter-screen for MrgX1 antagonist project, parental HEK293 cells, Fluo-4 calcium flux; shares compounds with MrgX1 antagonist; Fluo-4 calcium fluorescence, FDSS; fluorescence ratio F(max-min)/F0 at 10 µM; 4,000 tested, 2% active; AID 624111, 2012;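 active means duplicate-averaged calcium fluorescence ratio at least three times the standard deviation of buffer wells, a nonspecific response in parental cells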
HEK293 Ca counter – calcium response in parental HEK293 cells, primary screen, counter-screen for MrgX1 allosteric activator project, cell-based, Fluo-4 calcium flux, duplicate. 4,000 tested, 0.4% active. Fluo-4 fluorescence ratio; active compounds read high. fluorescence ratio F(max-min)/F0 at 10 µM. shares compounds with MrgX1 antagonist. AID 624114, 2012;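 active means calcium fluorescence ratio, averaged over duplicates, at least 3 SD of the buffer-well ratio, meaning a nonspecific response in receptor-free cells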;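 further: untransfected parental HEK293 lacking MrgX1 used as counterscreen for MrgX1 allosteric activators; fluorescence change taken during the second addition on a kinetic imager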
HEK293 Ca cntr2 – calcium response in parental HEK293 cells, primary screen, counter-screen for MrgX1 agonist project, cell-based, Fluo-4 calcium flux, duplicate, agonist mode. shares compounds with MrgX1 antagonist. Fluo-4 calcium fluorescence (FDSS); active compounds read high. fluorescence ratio F(max-min)/F0 at 10 µM. 4,000 tested, 8.7% active. AID 624115, 2012;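 active means calcium fluorescence ratio at least three times the spread of buffer wells, meaning a non-specific response in parental cells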
The depositor's hits bear a star; i = inactive; . = not tested or not shown. Sampled rows, rich in hits. Any-hit rate of the full collection: about 3.5%.

SMILES | RGS4 pot | MrgX1 antagonist | MrgX1 PAM | RGS4 inh | MrgX1 agonist | MrgX1 allo conf | HEK293 Ca flux | HEK293 Ca counter | HEK293 Ca cntr2
O=C(O)COc1ccc(Br)cc1/C=N\Nc1ccccn1 | i | i | i | i | i | . | . | . | .
O=C1CC(c2ccccc2)Sc2nc3ccccc3n21 (stereo not drawn) | i | i | i | i | i | . | . | . | .
C=CCc1ccccc1Oc1cc(F)nc(N)n1 | i | i | 15* | i | i | 9.9%* | i | i | i
Cc1cc(C)n(C(=O)CNc2ccc(C)c(C)c2)n1 | i | i | 8.6* | i | i | i | i | i | i
CCN1CCc2c(OCc3ccccc3)cccc2C1=O | i | i | 11* | i | i | i | i | i | i
O=C(Nc1nnc(-c2ccco2)o1)c1cccc(Cl)c1 | i | i | 7.5* | i | i | i | i | i | i
COc1ccc(/C(C)=N/NC(=O)CN(c2ccc(OC)cc2)S(=O)(=O)c2ccccc2)cc1 | i | i | i | i | i | . | . | . | .
O=S(=O)(c1ccc(Cl)c(C(F)(F)F)c1)N1CCN(c2ccccn2)CC1 | i | i | i | i | i | . | . | . | .
OCC1(Cc2ccccc2)CCCN(Cc2ccc(-c3ccco3)cc2)C1 (stereo not drawn) | i | i | i | i | i | . | . | . | .
CCOC(=O)c1c(C)nc(-c2ccccc2)nc1N | i | i | 7.4* | i | i | i | i | i | i
COc1cccc(CNc2cccc(C(F)(F)F)c2)c1O | i | i | 36* | i | i | 10%* | i | i | i
OCC1(CO)COC(CCc2ccccc2)=N1 | i | i | i | i | i | . | . | . | .
COc1cccc(CNc2ccc(Br)cn2)c1O | i | i | 12* | i | i | i | i | i | i
Cc1cccc(-n2c(C)cc(C)c(C#N)c2=O)c1 | i | i | i | i | i | . | . | . | .
CC(NC(=O)Nc1ccc(Br)cc1)C(C)(C)C (stereo not drawn) | i | i | 7.8* | i | i | i | i | i | i
CCCCN(C(=O)CSCc1ccc(C)cc1)c1c(N)n(CCC)c(=O)[nH]c1=O | i | i | i | i | i | . | . | . | .
CCn1cc(S(=O)(=O)NCCc2ccc(OC)c(OC)c2)cn1 | i | i | i | i | i | . | . | . | .
CC(C)n1c(C(F)(F)F)nc2cc(C(=O)N3CCCCC3)ccc21 | i | i | i | i | i | . | . | . | .
Cc1cc(/C=N/N2CCN(C)CC2)c(C)n1-c1ccc(Cl)cc1 | i | i | i | i | i | . | . | . | .
COc1ccc(C)cc1NC(=O)C(C)N(c1ccc(C)cc1)S(C)(=O)=O (stereo not drawn) | i | i | 7.6* | i | i | i | i | i | i
